Experimental data published in ChEMBL document CHEMBL1765019, “Design, synthesis and biological activity of thiazolidine-4-carboxylic acid derivatives as novel influenza neuraminidase inhibitors” (Bioorg Med Chem, 2011).
pIC50: −log10 of the molar value.

The molecules below were run against Neuraminidase (Influenza A virus, UniProt B4URF0) (assay: Inhibition of influenza A virus neuraminidase assessed as cleavage of MUNANA substrate by fluorescence assay).
Outline: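 Screening-kit NA enzyme, not from an avian H5N1 strain, incubated with buffer, substrate and inhibitor at 37 °C. Reaction stopped with stop solution. IC50 taken from percent inhibition plotted against inhibitor concentration; each point in duplicate.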

SMILES | pIC50
O=C(O)c1ccccc1C1SC[C@@H](C(=O)O)N1C(=O)CCl (mixture of isomers) | 4.97
NCC(=O)N1C(c2ccco2)SC[C@H]1C(=O)O (mixture of isomers) | 6.01
COc1cccc(C2SC[C@@H](C(=O)O)N2C(=O)Cc2ccccc2)c1O (mixture of isomers) | 5.79
O=C(O)[C@@H]1CSC(c2ccccc2[N+](=O)[O-])N1 (mixture of isomers) | 4.65
O=C(O)c1ccccc1C1SC[C@@H](C(=O)O)N1C(=O)Cc1ccccc1 (mixture of isomers) | 5.72
O=C(O)[C@@H]1CSC(c2ccccc2)N1C(=O)CCl (mixture of isomers) | 5.12
NCC(=O)N1C(c2ccccc2)SC[C@H]1C(=O)O (mixture of isomers) | 6.28
NCC(=O)N1C(c2ccccc2[N+](=O)[O-])SC[C@H]1C(=O)O (mixture of isomers) | 5.99
COc1cccc(C2SC[C@@H](C(=O)O)N2C(=O)CCl)c1O (mixture of isomers) | 5.10
O=C(O)[C@@H]1CSC(c2ccco2)N1C(=O)CCl (mixture of isomers) | 4.89
O=C(O)[C@@H]1CSC(c2ccccc2[N+](=O)[O-])N1C(=O)CCl (mixture of isomers) | 5.12
N#Cc1ccc(C2SC[C@@H](C(=O)O)N2C(=O)CN)cc1 (mixture of isomers) | 6.09
N#Cc1ccc(C2N[C@H](C(=O)O)CS2)cc1 (mixture of isomers) | 4.63
O=C(O)[C@@H]1CSC(c2ccccc2[N+](=O)[O-])N1C(=O)Cc1ccccc1 (mixture of isomers) | 5.73
O=C(O)c1ccccc1C1N[C@H](C(=O)O)CS1 (mixture of isomers) | 4.74
O=C(O)[C@@H]1CSC(c2ccco2)N1 (mixture of isomers) | 4.37
N#Cc1ccc(C2SC[C@@H](C(=O)O)N2C(=O)CCl)cc1 (mixture of isomers) | 5.06
N#Cc1ccc(C2SC[C@@H](C(=O)O)N2C(=O)Cc2ccccc2)cc1 (mixture of isomers) | 5.61
NCC(=O)N1C(c2ccccc2C(=O)O)SC[C@H]1C(=O)O (mixture of isomers) | 6.55
O=C(O)[C@@H]1CSC(c2ccco2)N1C(=O)Cc1ccccc1 (mixture of isomers) | 5.54
NCC(=O)N1C(c2ccccc2O)SC[C@H]1C(=O)O (mixture of isomers) | 6.68
O=C(O)[C@@H]1CSC(c2ccccc2)N1 (mixture of isomers) | 4.67
O=C(O)[C@@H]1CSC(c2ccccc2)N1C(=O)Cc1ccccc1 (mixture of isomers) | 5.92
COc1cccc(C2N[C@H](C(=O)O)CS2)c1O (mixture of isomers) | 4.91
COc1cccc(C2SC[C@@H](C(=O)O)N2C(=O)CN)c1O (mixture of isomers) | 6.85
O=C(O)[C@@H]1CSC(c2ccccc2O)N1 (mixture of isomers) | 4.69
O=C(O)[C@@H]1CSC(c2ccccc2O)N1C(=O)CCl (mixture of isomers) | 5.23
O=C(O)[C@@H]1CSC(c2ccccc2O)N1C(=O)Cc1ccccc1 (mixture of isomers) | 6.19
